≈ marks a conversion by molar mass, not a printed value. Peptide text beside a SMILES is read from it.
Legend:
[1] = Selectivity index, Ratio of MIC for Pseudomonas aeruginosa PAO1 to fraction of human erythrocyte hemolysis at 64 uM; format: functional
[2] = system: Staphylococcus epidermidis; assay: Antimicrobial activity against Staphylococcus epidermidis; format: functional
Pseudomonas aeruginosa = assay: Antimicrobial activity against Pseudomonas aeruginosa PAO1; format: functional
Outline: (§1)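 MICs were determined by standard methods on the gram-negative strains and on S. aureus strains 6538p (methicillin-sensitive) and BBA-41 (methicillin-resistant). Peptides had acetylated N termini and amidated C termini, and were purified by RP-HPLC. Reported as the range of values seen in at least three independent experiments.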

J774.A1 [3] = assay: Cytotoxicity against mouse […] cell assessed as survival rate; format: functional; parameters: concentration or dose not given beside the values
Outline: (§2)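 Cultured murine macrophages were exposed to peptide at a final concentration of 30 μM or 10 μM, depending on the peptide. Viability was read by MTT conversion to formazan. Results are percent survival versus buffer-treated controls, as mean and standard error of the mean of at least three independent experiments.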

[4] = Selectivity index, Ratio of MIC for Escherichia coli BL21 to fraction of human erythrocyte hemolysis at 64 uM; format: functional
[5] = Selectivity index, Ratio of MIC for Staphylococcus aureus 6538p to fraction of human erythrocyte hemolysis at 64 uM; format: functional
[6] = Selectivity index, Ratio of MIC for Staphylococcus epidermidis to fraction of human erythrocyte hemolysis at 64 uM; format: functional
Escherichia coli = assay: Antimicrobial activity against Escherichia coli BL21; format: functional; outline: as §1
RAW264.7 [7] = assay: Cytotoxicity against mouse RAW264.7 cell assessed as survival rate; format: functional; parameters: concentration or dose not given beside the values; outline: as §2
Staphylococcus aureus [8] = assay: Antimicrobial activity against Staphylococcus aureus BBA-41; format: functional; outline: as §1
Staphylococcus aureus [9] = assay: Antimicrobial activity against Staphylococcus aureus 6538p; format: functional; outline: as §1
Homo sapiens = species: Homo sapiens; assay: Hemolysis of human erythrocyte at 64 uM; format: ADME
Outline: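 Peptide (64 μM) was incubated with a 1% suspension of fresh human erythrocytes at 37°C for 1 h. Released hemoglobin was measured and expressed relative to cells lysed with 1% Triton X-100. Values are means of multiple independent experiments.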

RAW264.7 [10] = assay: Cytotoxicity against mouse RAW264.7 cell assessed as survival rate at 10 uM; format: functional; outline: as §2
J774.A1 [11] = assay: Cytotoxicity against mouse […] cell assessed as survival rate at 10 uM; format: functional; outline: as §2

CC[C@H](C)[C@H](NC(=O)[C@H](CCCCN)NC(=O)[C@H](CCCCN)NC(=O)[C@H](Cc1ccccc1)NC(=O)[C@H](CCCCN)NC(=O)[C@H](CCCCN)NC(=O)[C@H](Cc1c[nH]c2ccccc12)NC(=O)[C@H](CCCCN)NC(C)=O)C(=O)NCC(=O)N[C@@H](C)C(=O)N[C@H](C(=O)N[C@@H](CC(C)C)C(=O)N[C@@H](CCCCN)C(=O)N[C@@H](CCCCN)C(=O)N[C@@H](CC(C)C)C(N)=O)C(C)C (Ac-KWKKFKKIGAVLKKL-NH2)
Selectivity Index [1]: 8.3 | MIC [2]: 0.5 µM (≈ 0.928 µg/mL) | MIC (Pseudomonas aeruginosa): 1 µM (≈ 1.86 µg/mL) | Activity (J774.A1 [3]): 94% | Selectivity Index [4]: 16.7 | Selectivity Index [5]: <0.5 | Selectivity Index [6]: 68 | MIC (Escherichia coli): 1 µM (≈ 1.86 µg/mL) | Activity (RAW264.7 [7]): 104% | MIC (Staphylococcus aureus [8]): > 16 µM | MIC (Staphylococcus aureus [9]): > 16 µM | Hemolysis (Homo sapiens): 3%

CC[C@H](C)[C@H](NC(=O)[C@H](CCCCN)NC(=O)[C@H](CCCCN)NC(=O)[C@H](Cc1ccccc1)NC(=O)[C@H](CCCCN)NC(=O)[C@H](CCCCN)NC(=O)[C@H](Cc1c[nH]c2ccccc12)NC(=O)[C@H](CCCCN)NC(C)=O)C(=O)NCC(=O)N[C@@H](C)C(=O)N[C@H](C(=O)N[C@@H](CC(C)C)C(=O)N[C@@H](CCCCN)C(=O)N[C@H](C(=O)N[C@@H](CC(C)C)C(N)=O)C(C)C)C(C)C (Ac-KWKKFKKIGAVLKVL-NH2)
Selectivity Index [1]: 4.8 | MIC [2]: 0.5 µM (≈ 0.914 µg/mL) | MIC (Pseudomonas aeruginosa): 0.5 µM (≈ 0.914 µg/mL) | Activity (J774.A1 [3]): 81% | Selectivity Index [4]: 9.5 | Selectivity Index [5]: 0.3 | Selectivity Index [6]: 9.5 | MIC (Escherichia coli): 0.25 µM (≈ 0.457 µg/mL) | Activity (RAW264.7 [7]): 73% | MIC (Staphylococcus aureus [8]): > 16 µM | MIC (Staphylococcus aureus [9]): 16 µM (≈ 29.2 µg/mL) | Hemolysis (Homo sapiens): 21%

CC[C@H](C)[C@H](NC(=O)[C@H](CCCCN)NC(=O)[C@H](CCCCN)NC(=O)[C@H](Cc1ccccc1)NC(=O)[C@H](CCCCN)NC(=O)[C@H](CCCCN)NC(=O)[C@H](Cc1c[nH]c2ccccc12)NC(=O)[C@H](CCCCN)NC(C)=O)C(=O)NCC(=O)N[C@@H](CCCCN)C(=O)N[C@H](C(=O)N[C@@H](CC(C)C)C(=O)N[C@@H](CCCCN)C(=O)N[C@H](C(=O)N[C@@H](CC(C)C)C(N)=O)C(C)C)C(C)C (Ac-KWKKFKKIGKVLKVL-NH2)
Selectivity Index [1]: 11 | MIC [2]: 0.25 µM (≈ 0.471 µg/mL) | MIC (Pseudomonas aeruginosa): 0.5 µM (≈ 0.942 µg/mL) | Activity (J774.A1 [3]): 88% | Selectivity Index [4]: 22 | Selectivity Index [5]: 0.7 | Selectivity Index [6]: 44 | MIC (Escherichia coli): 0.5 µM (≈ 0.942 µg/mL) | Activity (RAW264.7 [7]): 86% | MIC (Staphylococcus aureus [8]): > 16 µM | MIC (Staphylococcus aureus [9]): 16 µM (≈ 30.2 µg/mL) | Hemolysis (Homo sapiens): 9%

CC[C@H](C)[C@H](NC(=O)[C@H](CCCCN)NC(=O)[C@H](CCCCN)NC(=O)[C@H](Cc1ccccc1)NC(=O)[C@H](CC(C)C)NC(=O)[C@H](CCCCN)NC(=O)[C@H](Cc1c[nH]c2ccccc12)NC(=O)[C@H](CCCCN)NC(C)=O)C(=O)NCC(=O)N[C@@H](C)C(=O)N[C@H](C(=O)N[C@@H](CC(C)C)C(=O)N[C@@H](CCCCN)C(=O)N[C@@H](CCCCN)C(=O)N[C@@H](CC(C)C)C(N)=O)C(C)C (Ac-KWKLFKKIGAVLKKL-NH2)
Selectivity Index [1]: 6.25 | MIC [2]: 0.25 µM (≈ 0.46 µg/mL) | MIC (Pseudomonas aeruginosa): 2 µM (≈ 3.68 µg/mL) | Activity (J774.A1 [3]): 74% | Selectivity Index [4]: 6.25 | Selectivity Index [5]: 3 | Selectivity Index [6]: 48 | MIC (Escherichia coli): 1 µM (≈ 1.84 µg/mL) | Activity (RAW264.7 [7]): 88% | MIC (Staphylococcus aureus [8]): 8 µM (≈ 14.7 µg/mL) | MIC (Staphylococcus aureus [9]): 4 µM (≈ 7.37 µg/mL) | Hemolysis (Homo sapiens): 4%

CC[C@H](C)[C@H](NC(=O)[C@H](CCCCN)NC(=O)[C@H](CCCCN)NC(=O)[C@H](Cc1ccccc1)NC(=O)[C@H](CC(C)C)NC(=O)[C@H](CCCCN)NC(=O)[C@H](Cc1c[nH]c2ccccc12)NC(=O)[C@H](CCCCN)NC(C)=O)C(=O)NCC(=O)N[C@@H](C)C(=O)N[C@H](C(=O)N[C@@H](CC(C)C)C(=O)N[C@@H](CCCCN)C(=O)N[C@H](C(=O)N[C@@H](CC(C)C)C(N)=O)C(C)C)C(C)C (Ac-KWKLFKKIGAVLKVL-NH2)
Selectivity Index [1]: 0.56 | MIC [2]: 0.5 µM (≈ 0.906 µg/mL) | Activity (RAW264.7 [10]): 21% | MIC (Pseudomonas aeruginosa): 2 µM (≈ 3.62 µg/mL) | Selectivity Index [4]: 2.2 | Selectivity Index [5]: 1.1 | Selectivity Index [6]: 2.2 | MIC (Escherichia coli): 0.5 µM (≈ 0.906 µg/mL) | Activity (J774.A1 [11]): 16% | MIC (Staphylococcus aureus [8]): 1 µM (≈ 1.81 µg/mL) | MIC (Staphylococcus aureus [9]): 0.5 µM (≈ 0.906 µg/mL) | Hemolysis (Homo sapiens): 45%

CC[C@H](C)[C@H](NC(=O)[C@H](CCCCN)NC(=O)[C@H](CCCCN)NC(=O)[C@H](Cc1ccccc1)NC(=O)[C@H](CC(C)C)NC(=O)[C@H](CCCCN)NC(=O)[C@H](Cc1c[nH]c2ccccc12)NC(=O)[C@H](CCCCN)NC(C)=O)C(=O)NCC(=O)N[C@@H](CCCCN)C(=O)N[C@H](C(=O)N[C@@H](CC(C)C)C(=O)N[C@@H](CCCCN)C(=O)N[C@@H](CCCCN)C(=O)N[C@@H](CC(C)C)C(N)=O)C(C)C (Ac-KWKLFKKIGKVLKKL-NH2)
Selectivity Index [1]: 6.25 | MIC [2]: 0.25 µM (≈ 0.475 µg/mL) | MIC (Pseudomonas aeruginosa): 1 µM (≈ 1.9 µg/mL) | Activity (J774.A1 [3]): 45% | Selectivity Index [4]: 12.5 | Selectivity Index [5]: 1.5 | Selectivity Index [6]: 50 | MIC (Escherichia coli): 1 µM (≈ 1.9 µg/mL) | Activity (RAW264.7 [7]): 57% | MIC (Staphylococcus aureus [8]): 16 µM (≈ 30.4 µg/mL) | MIC (Staphylococcus aureus [9]): 4 µM (≈ 7.59 µg/mL) | Hemolysis (Homo sapiens): 8%

CC[C@H](C)[C@H](NC(=O)[C@H](CCCCN)NC(=O)[C@H](CCCCN)NC(=O)[C@H](Cc1ccccc1)NC(=O)[C@H](CC(C)C)NC(=O)[C@H](CCCCN)NC(=O)[C@H](Cc1c[nH]c2ccccc12)NC(=O)[C@H](CCCCN)NC(C)=O)C(=O)NCC(=O)N[C@@H](CCCCN)C(=O)N[C@H](C(=O)N[C@@H](CC(C)C)C(=O)N[C@@H](CCCCN)C(=O)N[C@H](C(=O)N[C@@H](CC(C)C)C(N)=O)C(C)C)C(C)C (Ac-KWKLFKKIGKVLKVL-NH2)
Selectivity Index [1]: 0.4 | MIC [2]: 0.5 µM (≈ 0.935 µg/mL) | MIC (Pseudomonas aeruginosa): 1 µM (≈ 1.87 µg/mL) | Activity (J774.A1 [3]): 43% | Selectivity Index [4]: 1.5 | Selectivity Index [5]: 0.8 | Selectivity Index [6]: 3 | MIC (Escherichia coli): 0.5 µM (≈ 0.935 µg/mL) | Activity (RAW264.7 [7]): 56% | MIC (Staphylococcus aureus [8]): 4 µM (≈ 7.48 µg/mL) | MIC (Staphylococcus aureus [9]): 1 µM (≈ 1.87 µg/mL) | Hemolysis (Homo sapiens): 67%
